This is an account of results in ChEMBL document CHEMBL1124602, “Diethylstilbestrol-linked cytotoxic agents: synthesis and binding affinity for estrogen receptors” (J Med Chem, 1989).

Activity calls are given as the source filed them. No cut-off for these calls is given here.

In the first experiment the target is T1, Estrogen receptor (Rattus norvegicus) (UniProt P06211+Q62986). Put plainly: Relative binding affinity (RBA) for estrogen receptor in rat uterine cytosol compared to [3H]estradiol; No binding. The conditions noted are these: Uterus. Put shortly:
(§1)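 Competitive binding: rat uterine cytosol incubated 30 min at 18 °C with 5 × 10⁻⁹ [³H]estradiol, alone or with increasing competitor (10⁻⁹ to 10⁻⁵ M). Unlabeled estradiol serves as the reference competitor for relative binding affinity.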
Take `CC[C@@H](c1ccc(O)cc1)[C@H](CCCN[C@H]1C[C@H](O[C@H]2C[C@](O)(C(C)=O)Cc3c(O)c4c(c(O)c32)C(=O)c2c(OC)cccc2C4=O)O[C@@H](C)[C@H]1O)c1ccc(O)cc1`: the “relative binding affinity (RBA)” value was “inactive”.

The next experiment addresses T1, Estrogen receptor (Rattus norvegicus). Put plainly: Relative binding affinity (RBA) for estrogen receptor of rat uterine cytosol compared to [3H]estradiol. Type of experiment: protein assay.
Settings: not given
Put shortly: as §1
As to `CC[C@@H](c1ccc(O)cc1)[C@H](CCCC(=O)O)c1ccc(O)cc1`, the relative binding affinity (RBA) was determined as 0.1.
Still for that read-out and setting: the result for `CCOCCCC[C@H](c1ccc(O)cc1)[C@@H](CC)c1ccc(O)cc1` reads 1.2; that for `CC[C@@H](c1ccc(O)cc1)[C@H](CCCC(=O)N(CC)CC)c1ccc(O)cc1`, 1; that for `CCCCCCCC[C@H](c1ccc(O)cc1)[C@@H](CC)c1ccc(O)cc1`, 0.2.
With `CC[C@@H](c1ccc(O)cc1)[C@H](CCCCOS(C)(=O)=O)c1ccc(O)cc1`, the relative binding affinity (RBA) turned out to be 1.8.
Consider `CC[C@@H](c1ccc(O)cc1)[C@H](CCCCCl)c1ccc(O)cc1`, for which the relative binding affinity (RBA) is 3.
As for `CC[C@@H](c1ccc(O)cc1)[C@H](CCCCOC(=O)NCCCl)c1ccc(O)cc1`, the relative binding affinity (RBA) stood at 1.
Same read-out and setting: in the case of `CCCC[C@H](c1ccc(O)cc1)[C@@H](CC)c1ccc(O)cc1` it was 10.
As for `CC[C@@H](c1ccc(O)cc1)[C@H](CCCC(=O)Oc1c(Cl)c(Cl)c(Cl)c(Cl)c1Cl)c1ccc(O)cc1`, the relative binding affinity (RBA) came out at 0.3.
The compound `CC[C@@H](c1ccc(O)cc1)[C@H](CCCCI)c1ccc(O)cc1` displayed a relative binding affinity (RBA) of 1.5.
The same measure, in the same setting: the result for `CC[C@@H](c1ccc(O)cc1)[C@H](CCCC(=O)Oc1ccc(Cl)cc1)c1ccc(O)cc1` reads 0.3; that for `CC[C@@H](c1ccc(O)cc1)[C@H](CCCCO)c1ccc(O)cc1`, 1.5.
